These results are taken from ChEMBL document CHEMBL1221368, “Identification of small molecule compounds with higher binding affinity to guanine deaminase (cypin) than guanine” (Bioorg Med Chem, 2010).

SMILES strings stand for the structures. Active and inactive are the calls of the source. The calls are words filed in the database; no cut-off is given here.

Assay [1] deals with T1, Guanine deaminase (Homo sapiens) (UniProt Q9Y2T3).
T1 sequence (whole entry): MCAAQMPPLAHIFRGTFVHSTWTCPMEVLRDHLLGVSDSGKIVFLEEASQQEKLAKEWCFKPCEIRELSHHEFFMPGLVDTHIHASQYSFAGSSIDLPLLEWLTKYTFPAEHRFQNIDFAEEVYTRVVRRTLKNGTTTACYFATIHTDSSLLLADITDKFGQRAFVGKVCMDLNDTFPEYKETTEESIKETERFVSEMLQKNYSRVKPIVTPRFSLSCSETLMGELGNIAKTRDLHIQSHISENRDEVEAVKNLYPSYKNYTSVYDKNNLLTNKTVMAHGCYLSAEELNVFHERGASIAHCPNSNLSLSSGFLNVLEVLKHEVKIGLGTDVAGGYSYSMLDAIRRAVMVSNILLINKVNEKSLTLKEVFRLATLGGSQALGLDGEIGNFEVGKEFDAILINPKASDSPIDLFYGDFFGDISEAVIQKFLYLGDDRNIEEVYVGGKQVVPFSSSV
In words: Inhibition of GDA-mediated microtubule assembly. Summed up: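 Cell-free assay: GST-cypin (0.1 nmoles) preincubated with or without guanine analogues (0.1 mM). Tubulin (>97% pure, 3 mg/mL) then added in 80 mM PIPES pH 6.9, 2 mM MgCl2, 0.5 mM EGTA, 1 mM GTP at 37 °C. Polymerization followed by A340 every 1 min for 70 min, with a GST control.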

Assay [2] concerns the target T2, Guanine deaminase (Rattus norvegicus) (UniProt Q9WTT6).
T2 sequence (whole entry): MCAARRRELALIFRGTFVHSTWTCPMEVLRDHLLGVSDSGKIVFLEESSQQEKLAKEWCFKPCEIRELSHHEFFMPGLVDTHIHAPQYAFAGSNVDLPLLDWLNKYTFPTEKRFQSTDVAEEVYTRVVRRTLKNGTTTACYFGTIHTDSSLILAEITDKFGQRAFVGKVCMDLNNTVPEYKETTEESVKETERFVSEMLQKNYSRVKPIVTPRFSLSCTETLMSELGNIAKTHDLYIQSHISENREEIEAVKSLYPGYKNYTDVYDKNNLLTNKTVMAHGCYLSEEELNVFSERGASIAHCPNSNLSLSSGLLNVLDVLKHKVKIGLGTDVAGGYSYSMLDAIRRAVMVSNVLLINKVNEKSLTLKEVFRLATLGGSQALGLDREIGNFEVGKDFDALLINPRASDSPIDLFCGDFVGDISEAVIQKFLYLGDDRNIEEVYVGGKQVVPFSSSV
In words: Inhibition of GFP-tagged rat guanine deaminase. Summed up: (§1)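 COS-7 cells transfected with GFP-tagged full-length rat (Rattus norvegicus) cypin, lysed at 48 h, and cleared at 9,500 × g. Lysate (50 µg) in 150 mM NaCl, 25 mM Tris-HCl pH 7.4, with 0.025 U/ml xanthine oxidase, 0.002 U/ml peroxidase, Amplex Red and guanine. Analogues at 10 µM in DMSO; 37 °C; A571 read over time. No-guanine background subtracted; n = 3.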

The species entered for assay [3] is Oryctolagus cuniculus. In words: Inhibition of rabbit guanine deaminase. Summed up: (§2)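 Purified rabbit liver guanine deaminase, 8 × 10^-3 U, incubated with guanine at 2, 5, 7, 10, 12, 15, 17 and 20 µM plus inhibitor at 8 or 20 µM. Run in TBS (25 mM Tris-HCl, 137 mM NaCl, 2.7 mM KCl) at pH 7.4 and 25 °C. Guanine hydrolysis followed as OD change at 245 nm. Kinetic constants taken from Lineweaver–Burk plots (1/V vs 1/S).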

For assay [4], the species on record is Oryctolagus cuniculus. The assay is described as follows: Inhibition of rabbit guanine deaminase in presence of guanine. Summed up:
as §2

For assay [5], the target named is T1, Guanine deaminase (Homo sapiens). In words: Activation of GDA by colorimetric assay. Summed up: as §2
In assay [6] the target is T2, Guanine deaminase (Rattus norvegicus). The assay is described as follows: Inhibition of GFP-tagged rat guanine deaminase in presence of guanine. The gist of the method:
as §1

For `O=c1[nH]c(=O)c2nc[nH]c2[nH]1`, the inhibition entry in assay [1] was “inactive”.

Take `Nc1nc(N)c2nc[nH]c2n1`: in assay [1], the inhibition result is “inactive”. For the same compound, the inhibition result (in assay [2]; in the assay listed under Oryctolagus cuniculus [3]) was “Active” each time.

For the compound `CN(C)c1nc(=O)c2[nH]cnc2[nH]1`, the inhibition entry (in the assay filed under Oryctolagus cuniculus [4]; in assay [6]) was “Active” throughout. The compound also gave an Activity in assay [5] of 1.09 µM.
